Assay results published in paper PMC2692502 (Journal of Antimicrobial Chemotherapy, 2009).

Columns and labels:
[1] = Study 2: single- and multiple-dose pharmacokinetics of the 2 min iv injection; type: in vivo, human; conditions: both, human, iv; for clearance: CL; for clearance / Cmax / Vd / half-life: arithmetic mean (SD); for Cmax: HPLC; for Tmax: median (range); for Vd: V; for dose excreted: urine
In short: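 Healthy adults were randomized single-blind to 6 or 4 mg/kg test compound or placebo as a 2 min peripheral iv injection by syringe driver, once daily for 7 days. Heparinized blood was drawn on days 1 and 7, from predose to 24 h after injection start, plus 36 and 48 h on day 7. Total plasma drug was measured by HPLC (LLOQ 3 mg/L). Non-compartmental analysis gave AUC by the trapezoidal rule and CL, reported as arithmetic means.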

[2] = Study 2: safety and tolerability; type: in vivo, human
In short: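 Healthy adults (24 enrolled) were randomized 3:2:1 in a single-blind, placebo-controlled, parallel-group design. Groups received test compound 6 mg/kg, 4 mg/kg or placebo as a 2 min peripheral iv injection by syringe driver, once daily for 7 days. All subjects entered the safety analysis. The investigator graded AEs for relatedness (not, unlikely, possibly, probably) and severity. Tabulated AEs were possibly or probably related. Follow-up was 9–11 days after last dose.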

[3] = plasma, 4 mg/kg, Study 2, day 7, 4 mg/kg 2 min iv injection once daily, plasma, n = 8, SD
[4] = plasma, 4 mg/kg, Study 2, day 1, 4 mg/kg 2 min iv injection, plasma, n = 8, SD
[5] = plasma, 6 mg/kg, Study 2, day 7, 6 mg/kg 2 min iv injection once daily, plasma, n = 12, SD
[6] = plasma, 6 mg/kg, Study 2, day 1, 6 mg/kg 2 min iv injection, plasma, n = 12, SD
[7] = Study 2, 4 mg/kg 2 min iv injection once daily for 7 days, n = 8
[8] = Study 2, 6 mg/kg 2 min iv injection once daily for 7 days, n = 12

CCCCCCCCCC(=O)N[C@@H](Cc1c[nH]c2ccccc12)C(=O)N[C@H](CC(N)=O)C(=O)N[C@@H](CC(=O)O)C(=O)N[C@@H]1C(=O)NCC(=O)N[C@@H](CCCN)C(=O)N[C@@H](CC(=O)O)C(=O)N[C@H](C)C(=O)N[C@@H](CC(=O)O)C(=O)NCC(=O)N[C@H](CO)C(=O)N[C@@H]([C@H](C)CC(=O)O)C(=O)N[C@@H](CC(=O)c2ccccc2N)C(=O)O[C@@H]1C [daptomycin]
clearance [1, 3]: 0.143 mL/min/kg | Cmax [1, 4]: 56.8 µg/mL | Cmax [1, 3]: 62.8 µg/mL | Tmax ([1]; plasma, 4 mg/kg, Study 2, day 1, 4 mg/kg 2 min iv injection, plasma, n = 8): 8.4 min | Tmax ([1]; plasma, 4 mg/kg, Study 2, day 7, 4 mg/kg 2 min iv injection once daily, plasma, n = 8): 15 min | Vd [1, 4]: 0.116 L/kg | Vd [1, 3]: 0.109 L/kg | half-life ([1]; plasma, 4 mg/kg, t1/2, Study 2, day 1, 4 mg/kg 2 min iv injection, plasma, n = 8, SD): 545 min | half-life ([1]; plasma, 4 mg/kg, t1/2, Study 2, day 7, 4 mg/kg 2 min iv injection once daily, plasma, n = 8, SD): 536 min | AUC(0-inf) ([1]; plasma, 4 mg/kg, SD): 468 µg·h/mL | AUC(0-t) ([1]; plasma, 4 mg/kg, SD): 475 µg·h/mL | clearance [1, 5]: 0.145 mL/min/kg | Cmax [1, 6]: 97.5 µg/mL | Cmax [1, 5]: 91.8 µg/mL | Tmax ([1]; plasma, 6 mg/kg, Study 2, day 1, 6 mg/kg 2 min iv injection, plasma, n = 12): 1.8 min | Tmax ([1]; plasma, 6 mg/kg, Study 2, day 7, 6 mg/kg 2 min iv injection once daily, plasma, n = 12): 15 min | Vd [1, 6]: 0.106 L/kg | half-life ([1]; plasma, 6 mg/kg, t1/2, Study 2, day 1, 6 mg/kg 2 min iv injection, plasma, n = 12, SD): 506 min | AUC(0-t) ([1]; plasma, 6 mg/kg, SD): 701 µg·h/mL | dose excreted ([1]; 4 mg/kg, SD): 54.3% | dose excreted ([1]; 6 mg/kg, SD): 56.7% | Subjects with at least one adverse event possibly or probably related to study drug: Any adverse event [2, 7]: 2 (25) n (%) | Subjects with related adverse event: Gastrointestinal disorders [2, 7]: 1 (13) n (%) | Subjects with related adverse event: Infections and infestations [2, 7]: 0 n (%) | Subjects with related adverse event: Nervous system disorders [2, 7]: 1 (13) n (%) | Subjects with related adverse event: dizziness [2, 7]: 0 n (%) | Subjects with related adverse event: dizziness postural [2, 7]: 0 n (%) | Subjects with related adverse event: flatulence [2, 7]: 1 (13) n (%) | Subjects with related adverse event: headache [2, 7]: 0 n (%) | Subjects with related adverse event: lethargy [2, 7]: 1 (13) n (%) | Subjects with related adverse event: nausea [2, 7]: 0 n (%) | Subjects with related adverse event: pain in extremity [2, 7]: 1 (13) n (%) | Subjects with related adverse event: paraesthesia [2, 7]: 0 n (%) | Subjects with related adverse event: upper respiratory tract infection [2, 7]: 0 n (%) | subjects with erythema (local injection-site reaction) [2, 7]: five subjects | Subjects with at least one adverse event possibly or probably related to study drug: Any adverse event [2, 8]: 3 (25) n (%) | Subjects with related adverse event: Gastrointestinal disorders [2, 8]: 0 n (%) | Subjects with related adverse event: Infections and infestations [2, 8]: 0 n (%) | Subjects with related adverse event: Nervous system disorders [2, 8]: 3 (25) n (%) | Subjects with related adverse event: dizziness [2, 8]: 1 (8) n (%) | Subjects with related adverse event: dizziness postural [2, 8]: 1 (8) n (%) | Subjects with related adverse event: flatulence [2, 8]: 0 n (%) | Subjects with related adverse event: headache [2, 8]: 1 (8) n (%) | Subjects with related adverse event: lethargy [2, 8]: 0 n (%) | Subjects with related adverse event: nausea [2, 8]: 0 n (%) | Subjects with related adverse event: pain in extremity [2, 8]: 0 n (%) | Subjects with related adverse event: paraesthesia [2, 8]: 0 n (%) | Subjects with related adverse event: upper respiratory tract infection [2, 8]: 0 n (%) | subjects with erythema (local injection-site reaction) [2, 8]: two subjects | time to resolution of local injection-site reactions ([2]; Study 2, 2 min iv injection, reactions generally mild and transient): ≤ 1 h | serious or other significant AEs ([2]; Study 2, multiple-dose, 24 subjects enrolled (placebo included)): no serious or other significant AEs
